Experimental data collected from several papers.
Compare with care: the assays were run in different laboratories.

SMILES | system | conditions | endpoint | value
C[C@]12CC[C@H](n3ccnc3)CC1=CC[C@@H]1[C@@H]2CC[C@]2(C)C(n3cnc4ccccc43)=CC[C@@H]12.Cl | male CD-1 mouse, plasma | oral, 10 mg/kg | AUC(0-t) | 22600 ng·h/mL
CCC[C@@](N)(CO)CCc1ccc(OCCCCCC(C)C)cc1 | mouse, plasma | intraperitoneal, 10 mg/kg | AUC(0-t) | 1.06 µM·h
CN1CCCCC1Cn1cc(C(=O)c2cc([N+](=O)[O-])ccc2I)c2ccccc21 (racemic) | mouse, plasma | oral, 25 mg/kg | AUC | 1230 ng·h/mL
CCN(CC)CCCC[C@H](NC(=O)[C@H](CC(C)C)NC(=O)[C@H](C)NC(=O)[C@H](Cc1ccccc1)NC(=O)c1ccc(C(C)(C)C)cc1)C(=O)N[C@@H](CO)C(=O)OC | male Swiss mouse, blood | intravenous, 3 mg/kg | AUC(0-t) | 1890 ng·h/mL
C[C@]12CC[C@H](O)CC1=CC[C@@H]1[C@@H]2CC[C@]2(C)C(n3cnc4ccccc43)=CC[C@@H]12.Cl | mouse, plasma | intravenous, 1 mg/kg | AUC(0-t) | 44.3 ng·h/mL
CN[C@H](CC(C)C)C(=O)N[C@H]1C(=O)N[C@@H](CC(N)=O)C(=O)N[C@H]2C(=O)NC3C(=O)N[C@H](C(=O)N[C@H](C(=O)NCCC[N+](C)(C)C)c4cc(O)cc(O)c4-c4cc3ccc4O)[C@H](O)c3ccc(c(Cl)c3)Oc3cc2cc(c3OC2OC(CO)C(O)[C@H](O)[C@@H]2O[C@H]2CC(C)(NCc3ccc(-c4ccc(Cl)cc4)cc3)[C@H](O)[C@H](C)O2)Oc2ccc(cc2Cl)[C@H]1O (some centres unmarked) | mouse, plasma | intravenous, 10 mg/kg | AUC | 81100 ng·h/mL
NCC(=O)Nc1ccc(-n2nc(C(F)(F)F)cc2-c2ccc3c(ccc4ccccc43)c2)cc1 | mouse, plasma | oral, 80 mg/kg, single dose | AUC(0-t) | 41400 ng·h/mL
Cc1cc(C)nc(Nc2ncc(C(=O)NCCc3c(C)[nH]c4ccccc34)cn2)c1 | C57BL/6 mouse, plasma | intraperitoneal, 4.4 mg/kg | AUC(0-inf) | 155 ng·h/mL
